The text below walks through data of ChEMBL document CHEMBL3763111, “Identification of a diverse indole-2-carboxamides as a potent antileishmanial chemotypes” (Eur J Med Chem, 2016).

Series [1] can be described thus: Cytotoxicity against mouse J774A.1 cells after 72 hrs by MTT assay. The format is cell-based, J774.A1. In outline: (§1)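 Vero or J-774A.1 cells (1 x 10^5 cells/mL) exposed to 7 concentrations starting from 400 µM for 72 h. MTT (5 mg/mL stock) then added for 2 h at 37°C. Formazan dissolved in DMSO; absorbance read at 544 nm. CC50 estimated per Huber & Koella; mean ± SD of two independent assays in duplicate.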
In general terms: Tetrazolium dyes change colour on reduction, which living cells bring about.

The nature of series [2]: (§2) Selectivity index, ratio of CC50 for African green monkey Vero cells to IC50 for Leishmania donovani MHOM/IN/80/Dd8 amastigotes infected in mouse J774A.1 cells. The series is classed as functional. In outline: (§3)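 Ratio of Vero-cell MTT CC50 to IC50 against intracellular amastigotes, both measured in this work.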
Series [3] relates to Leishmania donovani. Nature of the series: Antileishmanial activity against Leishmania donovani MHOM/IN/80/Dd8 amastigotes infected in mouse J774A.1 cells incubated for 72 hrs by luminometric analysis. The series is classed as functional, organism-based. The following applies: MHOM/IN/80/Dd8, J774.A1, 72 h. In outline: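 Macrophages seeded at 4 x 10^4/mL in RPMI-1640 with 10% FCS for 24 h, then infected with stationary-phase promastigotes (4 x 10^5/mL) for 24 h. Free parasites washed off. Compounds added as 7-point two-fold dilutions from 40 µM; 72 h at 37°C. Read-out was Steady Glo luminescence. IC50 from four-parameter Hill fit; two independent assays in duplicate.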

The nature of series [4]: Cytotoxicity against African green monkey Vero cells after 72 hrs by MTT assay. The format is cell-based. The following applies: chlorocebus sabaeus. In outline: as §1
Series [5] concerns Syrian golden hamster. Nature of the series: Toxicity in golden hamster infected with amastigote stage of Leishmania donovani MHOM/IN/80/Dd8 assessed as abnormality in behaviour at 50 mg/kg/day, ip administered for 5 days. To be noted: in vivo, 120 h. The series is classed as organism-based, Mesocricetus auratus.
The subject of series [6] is Leishmania donovani. In words: Antileishmanial activity against amastigote stage of Leishmania donovani MHOM/IN/80/Dd8 infected in golden hamster at 50 mg/kg/day, ip administered for 5 days measured on day 7 of last dose by Geimsa staining method. The format is functional. The following applies: MHOM/IN/80/Dd8, ip. In outline: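 Inbred golden hamsters (40–45 g) infected intracardially with 1x10^7 amastigotes; only animals with +1 infection at 15-day spleen biopsy used. Five to six per group. Aqueous compound given ip at 50 mg/kg/day for 5 days, starting 2 days after biopsy. Splenic biopsy on day 7 after last dose, Giemsa-stained. Percent inhibition by formula relative to initial and untreated-control counts; pooled from at least two experiments.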

Series [7] concerns Vero. The description is as §2. The series is classed as functional. A digest of the protocol: as §3
The test system of series [8] is Leishmania donovani. Nature of the series: Antileishmanial activity against amastigote stage of Leishmania donovani MHOM/IN/80/Dd8 infected in golden hamster at 40 mg/kg, ip administered for 5 days measured on day 7 of last dose by Geimsa staining method. The series is classed as functional, organism-based.
Series [9] deals with Leishmania donovani. Nature of the series: Potency index, ratio of IC50 for miltefosine to IC50 for test compound against Leishmania donovani MHOM/IN/80/Dd8 amastigotes infected in mouse J774A.1 cells. The series is classed as functional.
The subject of series [10] is Leishmania donovani. In words: Antileishmanial activity against amastigote stage of Leishmania donovani MHOM/IN/80/Dd8 infected in golden hamster at 30 mg/kg, po administered for 5 days measured on day 7 of last dose by Geimsa staining method. The format is functional. To be noted: MHOM/IN/80/Dd8, po. A digest of the protocol: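 Golden hamsters (inbred, either sex, 40–45 g) were infected intracardially with 1x 10^7 L. donovani amastigotes. Spleen biopsy at day 15; animals with +1 infection (5–10 amastigotes/100 spleen cell nuclei) were used, 5–6 per group. Dosing started 2 days after biopsy and ran 5 consecutive days. Day-7 post-treatment splenic amastigotes were counted by Giemsa stain; percent inhibition was computed against initial and untreated-control counts.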

In the case of `COc1ccc(CNC(=O)CN(C(=O)c2cc3ccccc3[nH]2)C(C(=O)NC(C)(C)C)c2ccc(Br)cc2)cc1` (stereo unspecified), the CC50 (commonly the concentration at which the toxic effect on the cells reaches its halfway point) at 72 h in series [1] was 135 µM; in series [4] it was above 400 µM. Besides, in series [2], the “Ratio CC50/IC50” value was above 266. Also, the IC50 (in general, the concentration that gives 50% inhibition) in series [3] was 1.5 µM.
Regarding `CC(C)(C)NC(=O)C(c1ccc(Br)cc1)N(CC(=O)NCCCN1CCOCC1)C(=O)c1cc2ccccc2[nH]1` (stereo unspecified), the Activity entry in series [5] is recorded as “Non-toxic”. Further, the figures for the CC50 at 72 h in series [1] and in [4] were 147 µM and above 400 µM, respectively. Also, the “Ratio CC50/IC50” value in series [2] is above 400. Besides, the inhibition in vivo (in general, the change of the read-out against control, counted positive when it falls) at 50 mg/kg/day in series [6] stood at 63.5%. The same compound displayed an IC50 in series [3] of 1 µM.
Turning to Sodium stibo-gluconate, in series [7], the Ratio CC50/IC50 was above 7. Also, in series [8], the inhibition (in general, the drop in the measured response relative to a control, in per cent) was determined as 86.9%.
`CC(C)(C)NC(=O)C(c1ccc(Cl)cc1)N(CC(=O)NCCO)C(=O)c1cc2ccccc2[nH]1` (stereo unspecified): the figures for the CC50 at 72 h in series [1] and in series [4] were 239 µM and 226 µM, respectively. The “Ratio CC50/IC50” value in [2] is below 5. In [3], this compound yielded an IC50 above 40 µM.
In the same order, the values of `COc1ccc(C(C(=O)NC(C)(C)C)N(CC(=O)NCc2ccc(Cl)cc2)C(=O)c2cc3ccccc3[nH]2)cc1` (stereo unspecified) are 123 µM, 400 µM, 53 and 7.5 µM.
With `COc1cc(C(C(=O)NC(C)(C)C)N(CC(=O)NCc2ccc(Cl)c(Cl)c2)C(=O)c2cc3ccccc3[nH]2)cc(OC)c1OC` (stereo unspecified), the CC50 at 72 h in series [1] was 61.4 µM; in series [4] it was 72.9 µM. The “Ratio CC50/IC50” value in series [2] is given as 11. In [3], this compound showed an IC50 of 6.3 µM.
In the same order, the values of `COc1ccc(CNC(=O)CN(C(=O)c2ccc[nH]2)C(C(=O)NC(C)(C)C)c2cc(OC)c(OC)c(OC)c2)cc1` (stereo unspecified) are 62.4 µM, 73 µM, 5 and 14.5 µM.
For `CC(C)(C)NC(=O)C(c1ccc(Cl)cc1)N(CC(=O)NCCCN1CCOCC1)C(=O)c1cc2ccccc2[nH]1` (stereo unspecified), the CC50 at 72 h in [1] came out at 198 µM; in series [4] it was 212 µM. Moreover, in [2], the “Ratio CC50/IC50” value is 101. In [9], the “Ratio IC50” value stood at 4. This compound also displayed an IC50 in [3] of 2.1 µM.
With `COc1ccc(CNC(=O)CN(C(=O)c2cc3ccccc3[nH]2)C(C(=O)NC(C)(C)CC(C)(C)C)c2ccc(Cl)cc2)cc1` (stereo unspecified), the results for the CC50 at 72 h in series [1] and in series [4] were 51.2 µM and above 400 µM, respectively. Also, the “Ratio CC50/IC50” value in series [2] is above 129. The same compound had an IC50 in series [3] of 3.1 µM.
The matching figures for `CC(C)(C)NC(=O)C(c1ccc(Cl)cc1)N(CC(=O)NCc1ccccc1)C(=O)c1cc2ccccc2[nH]1` (stereo unspecified): 152 µM, 248 µM, 28 and 8.8 µM.
Consider `COc1ccc(CNC(=O)CN(C(=O)c2cc3ccccc3[nH]2)C(C(=O)NC(C)(C)C)c2cc(OC)c(OC)c(OC)c2)cc1` (stereo unspecified), for which the CC50 at 72 h was 53.6 µM in series [1] and 70.3 µM in series [4]. For the same compound, in series [2], the “Ratio CC50/IC50” value turned out to be 7. Further, half-maximal inhibition in series [3] (IC50) required 9.2 µM.
For `COc1ccc(CNC(=O)CN(C(=O)c2cc3ccccc3[nH]2)C(C(=O)NC(C)(C)C)c2ccc(OC)cc2)cc1` (stereo unspecified), in [5], the Activity entry was “Non-toxic”. Also, the values for the CC50 at 72 h in [1] and in series [4] were 145 µM and above 400 µM, respectively. Also, the “Ratio CC50/IC50” value in [2] was above 666. Further, the inhibition in vivo at 50 mg/kg/day in series [6] turned out to be 63.4%. Further, the “Ratio IC50” value in [9] came out at 14. This compound had an IC50 in series [3] of 0.6 µM.
For `COc1cc(C(C(=O)NC(C)(C)C)N(CC(=O)NCc2ccccc2)C(=O)c2cc3ccccc3[nH]2)cc(OC)c1OC` (stereo unspecified), the results for the CC50 at 72 h in series [1] and in [4] were 66.8 µM and 176 µM, respectively. In addition, the “Ratio CC50/IC50” value in series [2] was below 4. The IC50 in series [3] was above 40 µM.
Turning to `CCCCCCCCCCCCCCCCOP(=O)([O-])OCC[N+](C)(C)C` [MILTEFOSINE], the Activity result in [5] was “Non-toxic”. The CC50 at 72 h in series [1] amounted to 14.3 µM. The “Ratio CC50/IC50” value in series [2] is 6. The compound also gave an inhibition in vivo at 30 mg/kg in series [10] of 98.1%. For the same compound, the IC50 in [3] was determined as 8.4 µM.
As for `CC(C)(C)NC(=O)C(c1ccc(Cl)cc1)N(CC(=O)NCc1ccncc1)C(=O)c1cc2ccccc2[nH]1` (stereo unspecified), the CC50 at 72 h in [1] is 129 µM; in series [4], above 400 µM. The “Ratio CC50/IC50” value in [2] was above 62. Further, the IC50 in series [3] was 6.4 µM.
Turning to `COc1ccc(C(C(=O)NC(C)(C)C)N(CC(=O)NCc2ccncc2)C(=O)c2cc3ccccc3[nH]2)cc1` (stereo unspecified), the CC50 at 72 h in series [1] worked out at 47.9 µM; in [4], 109 µM. Besides, in series [2], the “Ratio CC50/IC50” value worked out at 78. The same compound displayed an IC50 in series [3] of 1.4 µM.
The matching figures for `COc1cccc(CNC(=O)CN(C(=O)c2cc3ccccc3[nH]2)C(C(=O)NC(C)(C)C)c2ccc(Cl)cc2)c1` (stereo unspecified): 42.5 µM, above 400 µM, above 210 and 1.9 µM.
The matching figures for `CC(C)(C)NC(=O)C(c1ccc(Cl)cc1)N(CC(=O)NCc1ccc(Cl)c(Cl)c1)C(=O)c1cc2ccccc2[nH]1` (stereo unspecified): 19.2 µM, 52.2 µM, 7 and 7.5 µM.
In the case of `CC(C)(C)NC(=O)C(c1ccc(Cl)cc1)N(CC(=O)NCc1ccc(Cl)cc1)C(=O)c1cc2ccccc2[nH]1` (stereo unspecified), the CC50 at 72 h in series [1] is 143 µM; in series [4] it was above 400 µM. Besides, the “Ratio CC50/IC50” value in [2] was above 36. This compound gave an IC50 in series [3] of 10.9 µM.
